Measurements collected from several papers.
Protocols differ between the studies behind these lines.
Tested at: 1 µM
CDK5: Cyclin-dependent kinase 5 (CDK5, Homo sapiens, UniProt Q00535)
CDK5 with p35: Cyclin-dependent kinase 5, with p35 (CDK5, Homo sapiens, UniProt Q00535)

C=CC(=O)N1CCC([C@@H]2CCNc3c(C(N)=O)c(-c4ccc(Oc5ccccc5)cc4)nn32)CC1  inhibition (CDK5; enzyme activity, inhibitor): 7%
C[C@H]1CC[C@H](n2c3cnccc3c3cnc(Nc4ccc5c(n4)CCN(C(=O)CO)C5)nc32)CC1  remaining binding (CDK5; binding, competition with immobilised ligand): 26%
COc1ccc2oc(-c3ccc4nc(N)oc4c3)c/c(=N\c3ccccc3NC(=O)CCN)c2c1  remaining binding (CDK5 with p35; binding): 107%
CC(C)S(=O)(=O)c1ccc2nccc(Nc3ccc4sc(C5CCCC5)nc4c3)c2c1  activity vs control (CDK5 with p35; enzyme activity, inhibitor): 101%
Cc1cc(S(=O)(=O)N[C@H]2CC[C@H](CN3CCN(c4ccc(C5CCC(=O)NC5=O)cc4F)CC3)CC2)ccc1Nc1ncc(C(F)(F)F)c(N2CCC[C@](C)(O)C2)n1 (some centres unmarked)  remaining binding (CDK5; binding, competition with immobilised ligand): 29%
CN1CCN(C(=O)c2ccc(NC(=O)Nc3ccc(N(C)c4ccnc(Nc5ccc(CS(C)(=O)=O)cc5)n4)cc3)cc2)CC1  remaining binding (CDK5; binding, competition with immobilised ligand): 91%
C=CC(=O)N1CCC[C@@H](n2nc(-c3ccc(Oc4ccccc4)cc3)c3c(N)ncnc32)C1  inhibition (CDK5; enzyme activity, inhibitor): 10%
CNS(=O)(=O)c1ccc(Nc2ncc(C(F)(F)F)c(N3CCC[C@](C)(O)C3)n2)c(C)c1  remaining binding (CDK5; binding, competition with immobilised ligand): 13%
